Screening data from PubChem BioAssay.
In the library only some 4.1% were active in any assay of this set; here they are far more common.
SMARCA2 act: SMARCA2 (BRM) function activators, primary screen, cell-based, luminescence, high throughput | AID 652017, 2013 | activation, % at 9.1 µM | 370,000 tested, 1% active | MG213 cells, MMTV-luciferase reporter, dexamethasone, overnight; in the data active = activation above about 7.8%
ATG4B inhibitor: ATG4B protease inhibitors, primary screen, biochemical, fluorescence, uHTS; 340,000 tested, 0.51% active; inhibition, % at 8.33 µM; AID 504462, 2011; ATG4B cleavage of LC3-PLA2, NBD-HPC fluorescence, 1 h; in the data active = inhibition above about 40%
MC4R barr agon: MC4R agonists recruiting beta-arrestin, primary screen, cell-based, luminescence, agonist arm of biased-ligand search; Melanocortin receptor 4 (Homo sapiens), P32245; U2OS MC4R beta-arrestin complementation; percent of melanotan II response, DMSO zero; activation, % at 8.9 µM; 360,000 tested, 0.98% active; AID 540308, 2011;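 active = activation above a per-plate cutoff, the mean activation of sample wells on that plate plus 3 SD, cut at about 8% in these data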
Target sequence (P32245 whole entry, looked up): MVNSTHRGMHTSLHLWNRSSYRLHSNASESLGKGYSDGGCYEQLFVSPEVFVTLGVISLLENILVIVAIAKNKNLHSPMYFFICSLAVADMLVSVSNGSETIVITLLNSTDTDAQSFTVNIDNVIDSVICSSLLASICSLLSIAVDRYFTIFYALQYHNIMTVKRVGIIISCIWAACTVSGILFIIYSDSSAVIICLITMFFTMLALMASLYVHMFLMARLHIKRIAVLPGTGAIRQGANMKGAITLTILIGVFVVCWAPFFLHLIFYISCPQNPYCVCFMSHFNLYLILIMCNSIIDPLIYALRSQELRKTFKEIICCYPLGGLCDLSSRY
MC4R antag cAMP: MC4R antagonists of cAMP signaling, primary screen, cell-based, TR-FRET, antagonist arm of biased-ligand search; Melanocortin receptor 4 (Homo sapiens), P32245; MC4R-expressing cells, MTII-stimulated cAMP, LANCE TR-FRET; inhibition, % at 6.5 µM; 360,000 tested, 0.48% active; AID 540295, 2011;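 active = inhibition above its plate's cutoff, the mean of tested wells on that plate plus 3 SD, cut at about 29% in these data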
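Test system: U2OS cells stably expressing human melanocortin 4 receptor (MC4R); also added: Melanotan II challenge; compound: 6.5 µM single dose; timing: 30-min compound preincubation, 1-h Melanotan II challenge, 1-h detection, room temperature; signal: Eu-cAMP/anti-cAMP TR-FRET, emission 671 nm; repeats: one well per compound, no replicates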
MPTP block: mitochondrial permeability transition pore inhibitors, primary screen, biochemical, isolated mouse mitochondria, absorbance; Ca2+ swelling absorbance, 30 min; inhibition, % at 10 µM; 360,000 tested, 1.4% active; AID 602449, 2012;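 active = inhibition of 50% or more, scaled per plate between neutral and stimulator controls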
MC4R barr ag: MC4R beta-arrestin agonists, retest, confirmation, cell-based, luminescence, U2OS; activation, % at 8.9 µM; U2OS MC4R beta-arrestin recruitment; scaled DMSO 0%, Melanotan II 100%; AID 602192, 2012; 2,400 tested, 31% active; shares compounds with MC4R barr agon;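 active = mean activation across replicates above the hit cutoff set in the earlier primary screen, cut at about 8% in these data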
MOR-DOR barr ag: agonists of MOR-DOR heterodimerization, counter-screen for MC4R biased agonist project, cell-based, luminescence. activation, % at 9.2 µM. 2,400 tested, 5.8% active. AID 602194, 2012. U2OS PathHunter beta-arrestin, beta-gal luminescence; percent of deltorphin B response, DMSO zero. shares compounds with MC4R barr agon;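 active = mean activation across replicates exceeds the hit threshold derived in the earlier primary screen, cut at about 18% in these data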
Numbers stand for hits.

For O=C(Nc1nc(-c2ccc([N+](=O)[O-])cc2)cs1)c1c(F)cccc1F the results were SMARCA2 act inactive, ATG4B inhibitor inactive, MC4R barr agon 23.8, MC4R antag cAMP inactive, MPTP block inactive, MC4R barr ag inactive and MOR-DOR barr ag inactive.
Screening OCCN1CCN(c2nc(-c3ccccc3)nc3c2oc2ccccc23)CC1 returned SMARCA2 act inactive, ATG4B inhibitor inactive, MC4R barr agon 23, MC4R antag cAMP inactive, MPTP block inactive, MC4R barr ag 15 and MOR-DOR barr ag inactive.
`CN(C)CCNC(=O)c1cccc(-c2cnc3c(NC=O)cc(-c4cccc(F)c4)cn23)c1` gave SMARCA2 act inactive, MC4R barr agon inactive, MC4R antag cAMP inactive and MPTP block inactive.
For O=C1N/C(=N\N=C\c2cccs2)SC1Cc1cccc(Cl)c1 (centres undefined) the results were SMARCA2 act inactive, ATG4B inhibitor inactive, MC4R barr agon 12, MC4R antag cAMP inactive, MPTP block inactive, MC4R barr ag inactive and MOR-DOR barr ag inactive.
For CC(C)(C)c1ccc2c(c1)OC(C(=O)N/N=C\c1ccc[nH]1)CO2 (centres undefined) the results were SMARCA2 act inactive, ATG4B inhibitor inactive, MC4R barr agon 11, MC4R antag cAMP inactive, MPTP block inactive, MC4R barr ag inactive and MOR-DOR barr ag inactive.
CN1c2ccccc2C(O)=C(C(=S)Nc2ccccc2)S1(=O)=O was read as SMARCA2 act inactive, ATG4B inhibitor inactive, MC4R barr agon inactive, MC4R antag cAMP inactive and MPTP block inactive.
Screening CC(=O)c1cccc(N/C=C\c2nnnn2-c2ccc(F)cc2)c1 returned SMARCA2 act inactive, ATG4B inhibitor inactive, MC4R barr agon 16, MC4R antag cAMP inactive, MPTP block inactive, MC4R barr ag inactive and MOR-DOR barr ag inactive.
CCCOc1ccc2c(c1)C(=NN=C(N)N)c1cc(OCCC)ccc1-2 was read as SMARCA2 act inactive, ATG4B inhibitor inactive, MC4R barr agon 14, MC4R antag cAMP inactive, MPTP block inactive, MC4R barr ag 11 and MOR-DOR barr ag inactive.
`CCN1CCN(Cc2ccc(NC(=O)Nc3ccccc3)cc2)CC1` gave ATG4B inhibitor inactive, MC4R barr agon inactive, MC4R antag cAMP inactive and MPTP block inactive.
Screening C[C@H]1Cn2cnc(C(=O)N3CCN(c4ccccc4)CC3)c2C(=O)N1 returned SMARCA2 act inactive.
Screening COc1ccc(-c2cc(NC=O)c3ncc(-c4ccc(C(C)=O)cc4)n3c2)cn1 returned SMARCA2 act inactive, MC4R barr agon 17, MC4R antag cAMP inactive, MPTP block inactive, MC4R barr ag 16 and MOR-DOR barr ag inactive.
CN1[C@@H](Cc2ccccc2)COc2cc(N3CCCC3)ccc2S1(=O)=O was read as SMARCA2 act inactive.
`COc1cc(/C=C2/CC/C(=C/c3ccc(O)c(OC)c3)C2=O)ccc1O` gave SMARCA2 act inactive, ATG4B inhibitor inactive, MC4R barr agon 55, MC4R antag cAMP inactive, MPTP block inactive, MC4R barr ag 32 and MOR-DOR barr ag 18.
For Clc1ccc(-n2c(SCc3cccc4ccccc34)nnc2-c2ccccc2)cc1 the results were SMARCA2 act inactive.
For CN1C(=O)/C(=C/c2ccccc2OCc2cccc(F)c2)NC1=S the results were SMARCA2 act inactive, ATG4B inhibitor inactive, MC4R barr agon 30, MC4R antag cAMP inactive, MPTP block inactive, MC4R barr ag inactive and MOR-DOR barr ag inactive.
`N/C(Cc1ccc(Cl)cc1)=N\OC(=O)c1cccc2ccccc12` gave SMARCA2 act inactive, ATG4B inhibitor inactive, MC4R barr agon 11, MC4R antag cAMP inactive, MPTP block inactive, MC4R barr ag 11 and MOR-DOR barr ag inactive.
Screening Cc1cccc(NC(=S)NC2CCCC2)c1 returned SMARCA2 act inactive, ATG4B inhibitor inactive, MC4R barr agon inactive, MC4R antag cAMP inactive and MPTP block inactive.
`CC(C)CN(CC(C)C)CC(O)COc1ccc([N+](=O)[O-])cc1` (centres undefined) gave SMARCA2 act inactive, ATG4B inhibitor inactive, MC4R barr agon 10, MC4R antag cAMP inactive, MPTP block inactive, MC4R barr ag inactive and MOR-DOR barr ag inactive.
For CCN(CC)S(=O)(=O)c1cccc(S(=O)(=O)N2CCCCC2)c1 the results were SMARCA2 act inactive, ATG4B inhibitor inactive, MC4R barr agon inactive, MC4R antag cAMP inactive and MPTP block inactive.
Screening CC(C)C[C@H]1COc2ccc(Cl)cc2S(=O)(=O)N1Cc1cn(Cc2ccc(C(F)(F)F)cc2)nn1 returned SMARCA2 act inactive.
Screening C/C(O)=C(/C#N)c1nc2ccccc2[nH]1 returned SMARCA2 act inactive, ATG4B inhibitor inactive, MC4R barr agon inactive, MC4R antag cAMP inactive and MPTP block inactive.
CCOc1cc(/C=N/NC(=O)c2nn(C)cc2Br)ccc1OCc1ccccc1Cl was read as SMARCA2 act inactive, ATG4B inhibitor inactive, MC4R barr agon 12.0, MC4R antag cAMP inactive, MPTP block inactive, MC4R barr ag inactive and MOR-DOR barr ag inactive.
`CC(C)c1ccc(NC2CCCN(C(=O)c3cccnc3)C2)cc1` (centres undefined) gave SMARCA2 act inactive, ATG4B inhibitor inactive, MC4R barr agon inactive, MC4R antag cAMP inactive and MPTP block inactive.
`COC(=O)c1cc2c(c3c4cc(OC)ccc4n(S(=O)(=O)c4cccc(C)c4)c13)C(=O)N(C)C2` gave SMARCA2 act inactive.
Cc1ccc(NC(=S)NNC(=S)Nc2ccc(C)cc2)cc1 was read as SMARCA2 act inactive, ATG4B inhibitor inactive, MC4R barr agon inactive, MC4R antag cAMP inactive and MPTP block inactive.
Screening O=C(Nc1ccccc1-c1ccccc1)c1cc(C(F)(F)F)cc(C(F)(F)F)c1 returned SMARCA2 act inactive, ATG4B inhibitor inactive, MC4R barr agon 17, MC4R antag cAMP inactive, MPTP block inactive, MC4R barr ag inactive and MOR-DOR barr ag inactive.
Screening CCOc1ccc(C(=O)Nc2ccc(N3CCN(C(=O)c4ccco4)CC3)cc2)cc1Br returned SMARCA2 act inactive, ATG4B inhibitor inactive, MC4R barr agon 14, MC4R antag cAMP inactive, MPTP block inactive, MC4R barr ag inactive and MOR-DOR barr ag inactive.
